Usually IC50 stands for the concentration that inhibits the measured activity by half.

One assay concerns A549. The assay is described as follows: Antiproliferative activity against human A549 cells harboring EGFR K-ras mutant assessed as decrease in cell viability after 72 hrs by MTT assay. It is filed as functional, cell-based. The following applies: A549, 72 h. In general terms: Tetrazolium dyes change colour on reduction, which living cells bring about.
The test system of assay [1] is Epidermal growth factor receptor (Homo sapiens), P00533 [L858R,T790M]. Put plainly: Potency index, ratio of gefitinib IC50 to test compound IC50 for recombinant human EGFR T790M/L858R double mutant (695 to end residues).
The test system of a further assay is A-431. Put plainly: Antiproliferative activity against human A431 cells harboring wild type EGFR assessed as decrease in cell viability after 72 hrs by MTT assay. It is filed as ADME, cell-based. The conditions noted are these: A-431, 72 h.
Assay [2] concerns NCI-H1975. The assay is described as follows: Antiproliferative activity against human NCI-H1975 cells harboring EGFR T790M/L858R double mutant assessed as decrease in cell viability after 72 hrs by MTT assay. It is filed as functional, cell-based. The following applies: NCI-H1975, 72 h.
The target in assay [3] is Epidermal growth factor receptor (Homo sapiens, UniProt P00533, L858R/T790M).
For assay [4], the target named is Epidermal growth factor receptor (Homo sapiens, UniProt P00533). It is filed as ADME.
Another assay deals with HCC827. Put plainly: Antiproliferative activity against human HCC827 cells harboring EGFR del E746 to A750 mutant assessed as decrease in cell viability after 72 hrs by MTT assay. Type of assay: functional, cell-based. The conditions noted are these: HCC827, 72 h.
The nature of assay [5]: Antiproliferative activity against NHBE cells assessed as decrease in cell viability after 72 hrs by MTT assay. It is filed as ADME, cell-based. The following applies: Homo sapiens.
The subject of assay [6] is NCI-H1975. The assay is described as follows: Induction of apoptosis in human NCI-H1975 cells harboring EGFR T790M/L858R double mutant assessed as early apoptotic cells at 1 uM after 72 hrs by annexin V/FITC staining-based flow cytometric method relative to control. It is filed as functional. In a few lines: (§1)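 H1975 cells (ATCC), grown as monolayers at 37 °C in humidified 5% CO2, were incubated with compound at the indicated concentrations for 72 h. They were then stained with annexin V/FITC and analysed by flow cytometry. The data shown come from one representative experiment.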
In general terms: Flow cytometry measures light scatter and fluorescence of single cells or particles in a stream.

Assay [7] deals with NCI-H1975. The assay is described as follows: Induction of apoptosis in human NCI-H1975 cells harboring EGFR T790M/L858R double mutant assessed as necrotic cells at 4 uM after 72 hrs by annexin V/FITC staining-based flow cytometric method relative to control. It is filed as functional. The method in brief:
as §1

Assay [8] concerns NCI-H1975. Put plainly: Induction of apoptosis in human NCI-H1975 cells harboring EGFR T790M/L858R double mutant assessed as late apoptotic cells at 1 uM after 72 hrs by annexin V/FITC staining-based flow cytometric method relative to control. It is filed as functional. In a few lines: as §1
Assay [9] deals with NCI-H1975. Put plainly: Induction of apoptosis in human NCI-H1975 cells harboring EGFR T790M/L858R double mutant assessed as necrotic cells at 8 uM after 72 hrs by annexin V/FITC staining-based flow cytometric method relative to control. Type of assay: functional. The method in brief:
as §1

The subject of assay [10] is NCI-H1975. The assay is described as follows: Induction of apoptosis in human NCI-H1975 cells harboring EGFR T790M/L858R double mutant assessed as viable cells at 8 uM after 72 hrs by annexin V/FITC staining-based flow cytometric method relative to control. It is filed as functional. The conditions noted are these: NCI-H1975, 72 h, read-out: Activity. In a few lines: as §1

The test system of assay [11] is NCI-H1975. The assay is described as follows: Induction of apoptosis in human NCI-H1975 cells harboring EGFR T790M/L858R double mutant assessed as necrotic cells at 1 uM after 72 hrs by annexin V/FITC staining-based flow cytometric method relative to control. Type of assay: functional. In a few lines: as §1
The subject of assay [12] is NCI-H1975. The assay is described as follows: Induction of apoptosis in human NCI-H1975 cells harboring EGFR T790M/L858R double mutant assessed as early apoptotic cells at 4 uM after 72 hrs by annexin V/FITC staining-based flow cytometric method relative to control. Type of assay: functional. The method in brief: as §1
The subject of assay [13] is NCI-H1975. Put plainly: Induction of apoptosis in human NCI-H1975 cells harboring EGFR T790M/L858R double mutant assessed as late apoptotic cells at 8 uM after 72 hrs by annexin V/FITC staining-based flow cytometric method relative to control. Type of assay: functional. The method in brief: as §1
Assay [14] concerns NCI-H1975. The assay is described as follows: Induction of apoptosis in human NCI-H1975 cells harboring EGFR T790M/L858R double mutant after 72 hrs by annexin V/FITC staining-based flow cytometric method. It is filed as functional, cell-based. The method in brief:
as §1

For assay [15], the system named is NCI-H1975. Put plainly: Induction of apoptosis in human NCI-H1975 cells harboring EGFR T790M/L858R double mutant assessed as late apoptotic cells at 4 uM after 72 hrs by annexin V/FITC staining-based flow cytometric method relative to control. It is filed as functional. The method in brief:
as §1

Assay [16] has as its system NCI-H1975. Put plainly: Induction of apoptosis in human NCI-H1975 cells harboring EGFR T790M/L858R double mutant assessed as viable cells at 1 uM after 72 hrs by annexin V/FITC staining-based flow cytometric method relative to control. It is filed as functional. The following applies: NCI-H1975, 72 h, read-out: Activity. In a few lines: as §1
For assay [17], the system named is NCI-H1975. Put plainly: Induction of apoptosis in human NCI-H1975 cells harboring EGFR T790M/L858R double mutant assessed as early apoptotic cells at 8 uM after 72 hrs by annexin V/FITC staining-based flow cytometric method relative to control. It is filed as functional. In a few lines:
as §1

In assay [18] the test system is NCI-H1975. The assay is described as follows: Induction of apoptosis in human NCI-H1975 cells harboring EGFR T790M/L858R double mutant assessed as viable cells at 4 uM after 72 hrs by annexin V/FITC staining-based flow cytometric method relative to control. Type of assay: functional. The following applies: NCI-H1975, 72 h, read-out: Activity. The method in brief: as §1

Where only a bound is given, the exact number is not on record here.

With `C=CC(=O)Nc1cccc(Nc2nc(Nc3ccc(/C=C/c4cc(Cl)cc(Cl)c4)cc3)ncc2F)c1`, the half-inhibitory concentration (IC50) came out at 7.01 µM with A549; 1.29 µM in the assay on A-431; 6.98 µM in the assay with NCI-H1975 [2]; 14.2 nM in [3]; 388 nM in assay [4]; 10.8 µM in the assay with HCC827. For the same compound, the IC50 in [5] is 5.42 µM. The Ratio IC50 in assay [1] was in the range of 45 to 177.
`C=CC(=O)Nc1cccc(Nc2nc(Nc3ccc(/C=C/c4ccc(C)cc4C)cc3)ncc2Cl)c1`: the half-inhibitory concentration (IC50) in the assay on A549 was 4.94 µM; in the assay on A-431, 3.16 µM; with NCI-H1975 [2], 4.39 µM; in assay [3], 6.8 nM; in assay [4], 996 nM; with HCC827 it was 9.71 µM. In [5], the concentration for half-maximal inhibition (IC50) came to 15.8 µM. The Ratio IC50 in assay [1] is 45 to 177.
Turning to `C=CC(=O)Nc1cccc(Oc2nc(Nc3ccc(/C=C/c4cc(C)cc(C)c4)cc3)ncc2Cl)c1`, the IC50 with A549 was determined as 10.8 µM; in the assay with A-431, 4.71 µM; in the assay with NCI-H1975 [2] it was 13.7 µM; in [3] it was 22.4 nM; in [4] it was 87 nM; in the assay with HCC827, 11.7 µM. For the same compound, the half-maximal inhibitory concentration (IC50) in [5] was 6.07 µM. In assay [1], the Ratio IC50 lay in the range of 45 to 177.
With `C=CC(=O)Nc1cccc(Nc2nc(Nc3ccc(/C=C/c4cc(C)cc(C)c4)cc3)ncc2F)c1`, the Activity amounted to 17.7% in the assay with NCI-H1975 [6]; 1.4% with NCI-H1975 [7]; 22.7% in the assay with NCI-H1975 [8]; 13.2% in the assay with NCI-H1975 [9]; 3.7% with NCI-H1975 [11]; 27.1% with NCI-H1975 [12]. For the same compound, the Activity was 76.1% in the assay on NCI-H1975 [13], “Dose-dependent effect” in the assay on NCI-H1975 [14], 25.8% with NCI-H1975 [15] and 3.7% in the assay on NCI-H1975 [17]. The IC50 with A549 amounted to 12.8 µM; in the assay on A-431 it was 10.6 µM; in the assay on NCI-H1975 [2] it was 2.91 µM; in assay [3], 11 nM; in assay [4], 539 nM; in the assay on HCC827, 2.07 µM. The IC50 in assay [5] stood at 22.5 µM. The Ratio IC50 in [1] lay in the range of 45 to 177. Moreover, the viability at 8 µM with NCI-H1975 [10] is 7%. In addition, in the assay on NCI-H1975 [16], the viability at 1 µM worked out at 55.9%. Further, the viability at 4 µM with NCI-H1975 [18] is 45.7%.
Consider `C=CC(=O)Nc1cccc(Nc2nc(Nc3ccc(/C=C/c4cc(OC)cc(OC)c4)cc3)ncc2Cl)c1`, for which the 50% inhibitory concentration (IC50) with A549 worked out at 6.84 µM; in the assay with A-431, 1.78 µM; in the assay with NCI-H1975 [2], 3.76 µM; in [3], 15.7 nM; in assay [4], 216 nM; in the assay on HCC827, 3.32 µM. In [5], the IC50 came out at 9.18 µM. Further, the Ratio IC50 in assay [1] lay within 45 to 177.
On to `C=CC(=O)Nc1cccc(Nc2nc(Nc3ccc(N4CCN(C(C)=O)CC4)cc3OC)ncc2C(F)(F)F)c1` [ROCILETINIB], for which the IC50 is 3.24 µM with A549; 1.79 µM in the assay with A-431; 0.137 µM in the assay with NCI-H1975 [2]; 0.031 µM in the assay with HCC827; 23.8 µM in [5].
As to `C=CC(=O)Nc1cccc(Nc2nc(Nc3ccc(/C=C/c4ccc(C)cc4C)cc3)ncc2F)c1`, the concentration for half-maximal inhibition (IC50) with A549 was 1.32 µM; with A-431 it was 3.11 µM; with NCI-H1975 [2] it was 7.16 µM; in [3], 8.1 nM; in assay [4], 387 nM; in the assay with HCC827, over 20 µM. In [5], the IC50 was 10.4 µM. Also, in [1], the Ratio IC50 lay within 45 to 177.
As for `C=CC(=O)Nc1cccc(Nc2nc(Nc3ccc(/C=C/c4cc(C)cc(C)c4)cc3)ncc2Cl)c1`, the IC50 in the assay on A549 was 5.59 µM; with A-431, 5.56 µM; in the assay with NCI-H1975 [2] it was 2.32 µM; in assay [3], 26.5 nM; in [4] it was 607 nM; in the assay on HCC827 it was 4 µM. Further, the IC50 in [5] was found to be 17 µM. In addition, in [1], the Ratio IC50 fell in the range of 45 to 177.
In the case of `C=CC(=O)Nc1cccc(Nc2nc(Nc3ccc(/C=C/c4cc(Cl)cc(Cl)c4)cc3)ncc2Cl)c1`, the IC50 in the assay on A549 was found to be 15.8 µM; in the assay on A-431, 6.56 µM; in the assay on NCI-H1975 [2], 6.98 µM; in [3] it was 11.3 nM; in [4], 1040 nM; with HCC827 it was 9.16 µM. Also, in [5], the 50% inhibitory concentration (IC50) turned out to be 35.2 µM. In addition, the Ratio IC50 in assay [1] was in the range of 45 to 177.
